Assay outcomes from PubChem.
Only some compounds are listed: those with a hit (about 4.1% of all), similar ones and a draw of the others.
MEKK3 PB1 HTS – MEKK3-MEK5 PB1 interaction, increase or decrease. actives 1.4% (n = 290,000). bead-based flow cytometry, Alexa488-MEK5 binding to MEKK3; actives lie on both sides; 0 = blocked by unlabeled MEK5, 100 = vehicle. Q99759. binding response (% of control), % at 10 µM;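 active = binding response more than 3 SD above or below the average of its plate-row segment, actives on both sides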;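 also: Alexa488 bead fluorescence after subtracting the streptavidin-only scavenger bead signal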
Target sequence (Q99759 whole entry, looked up): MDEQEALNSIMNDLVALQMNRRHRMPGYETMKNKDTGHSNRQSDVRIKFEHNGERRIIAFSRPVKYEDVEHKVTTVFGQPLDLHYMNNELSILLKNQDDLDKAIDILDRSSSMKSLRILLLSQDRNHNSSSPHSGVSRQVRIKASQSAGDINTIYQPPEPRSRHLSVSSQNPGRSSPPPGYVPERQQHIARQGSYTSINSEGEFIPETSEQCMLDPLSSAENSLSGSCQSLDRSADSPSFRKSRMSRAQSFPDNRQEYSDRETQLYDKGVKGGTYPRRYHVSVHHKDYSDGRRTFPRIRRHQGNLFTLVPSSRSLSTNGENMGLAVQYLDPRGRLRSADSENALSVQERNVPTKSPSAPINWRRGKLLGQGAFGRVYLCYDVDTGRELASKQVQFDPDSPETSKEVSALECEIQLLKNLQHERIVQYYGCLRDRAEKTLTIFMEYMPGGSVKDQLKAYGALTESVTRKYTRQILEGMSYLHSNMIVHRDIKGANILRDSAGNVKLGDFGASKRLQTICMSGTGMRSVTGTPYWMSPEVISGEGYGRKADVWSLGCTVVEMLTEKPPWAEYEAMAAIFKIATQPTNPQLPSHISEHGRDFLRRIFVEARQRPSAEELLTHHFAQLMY
T cruzi inh – T. cruzi replication inhibition. T. cruzi beta-gal in NIH3T3, luminescence, 90 h. inhibition, % (concentration not given with the values). actives 1.4% (n = 300,000). AID 1885;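 active = mean inhibition across valid replicates above about 55%, limit read from the data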;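 also: signal also drops with host cell toxicity which is not excluded here; higher percent means less beta-gal luminescence so fewer parasites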
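Read-out: Parasite load inhibition, % | Test system: Mouse NIH/3T3 fibroblasts infected with β-gal-expressing T. cruzi Tulahuen C4 | Amount: 5,000 cells/well | Medium: DMEM, 2% fetal bovine serum | Signal: GalScreen β-gal luminescence, detergent lysis, 60 min | Timing: 3 h attach, ≥90 h co-culture | Also added: Tulahuen C4 trypomastigotes, 5000/well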
MEKK2 WT-MEK5 – raises or lowers MEK5 binding to wildtype human MEKK2 PB1 domain | binding response (% of control), % at 10 µM | actives 1.1% (n = 290,000) | bead flow cytometry, Alexa488-MEK5 binding to MEKK2 WT; actives lie on both sides | Q9Y2U5; in the data active = binding response below about 67% or above about 130%
FID counter – displaces DNA intercalator in HCV helicase counter-screen. DNA fluorescent intercalator displacement, fluorescence. inhibition, % at 7.9 µM. actives 0.17% (n = 290,000). AID 1845; in the data active = inhibition above about 37%;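 also: higher means more ethidium bromide displaced from hairpin DNA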
HCV NS3 hel inh – blocks Hepatitis C virus NS3 helicase unwinding; NS3 helicase DNA unwinding, Cy5 molecular beacon fluorescence; inhibition, % at 10.9 µM; actives 0.56% (n = 290,000); AID 1800;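 active = inhibition above the mean of all tested compounds plus 3 SD, set per campaign, cut at about 35% in these data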
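Material: hepatitis C virus NS3 helicase domain fragment enzyme; measured by: Cy5 fluorescence, 0 and 60 min reads; control set: DMSO and thioflavine S; incubation: 60 min unwinding reaction at 25 °C after ATP addition; read-out basis: % inhibition from 60/0 min fluorescence ratio, DMSO 0%, thioflavine S 100%; repeats: singlicate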
MEKK2mut PB1 HTS – signal of MEK5 binding to mutant human MEKK2 PB1 domain; bead flow cytometry, Alexa488-MEK5 binding to MEKK2 mutant; percent response, % at 10 µM; actives 0.35% (n = 290,000); in the data active = percent response above about 24%, passing the limit was not always enough
Large screens that a line does not name were inactive; [ ] = dose if it differs, or a comment.

O=C(c1ccccc1)c1c[nH]c(C(=O)NNc2ccccc2)c1	T cruzi inh 57.2
COC(=O)c1ccc(COc2ccc(/C=N/NC(N)=S)cc2)o1	T cruzi inh 55
CCn1c(O)c(C2=c3ccccc3=NC2=O)c2cc(Br)ccc21	T cruzi inh 60.8
C#CCOCCOCCOCCNc1nc(N2CCN(C(=O)CCCCCCCCCCNC(=O)[C@H](CCCCN)n3cc(CCCC(=O)O)nn3)CC2)nc(N2CCN(C(=O)CCCCCCCCCCNC(=O)[C@H](CCCN=C(N)N)n3cc(C[C@@H](C)CC)nn3)CC2)n1	none (no result: MEKK3 PB1 HTS, MEKK2 WT-MEK5, FID counter, HCV NS3 hel inh, MEKK2mut PB1 HTS)
CC(CN1CCCCC1)OC(=O)c1ccc(Cl)cc1 (stereo unspecified)	none
Cc1[nH]n(C)c(=O)c1[N+](=O)[O-]	none
Cc1cc(SCC#N)nc2ccccc12	none
C/C(CC(=O)N1CCN(C=O)CC1)=N\NC(=O)c1cccc([N+](=O)[O-])c1	MEKK2 WT-MEK5 15.0
Cc1cccc2cc(CN(Cc3cccs3)Cc3nnnn3Cc3ccccc3)c(=O)[nH]c12	T cruzi inh 63
Cc1cccc(Cn2c(O)c(N=NC(=S)Nc3ccccc3F)c3ccccc32)c1	T cruzi inh 60
Cc1ccc(NP(=O)(c2ccc(N(C)C)cc2NC(=O)c2cccs2)N2CCOCC2)cc1Cl (stereo unspecified)	T cruzi inh 61
COc1ccc(/C=C/c2ccncc2)cc1	T cruzi inh 73.7
O=C(COC(=O)CNC(=O)c1ccc(Cl)cc1)Nc1cccc(S(=O)(=O)N2CCCC2)c1	none
COc1c(Cl)cc(Cl)cc1C(=O)Nc1ccc(CN2CCCCC2)cc1	T cruzi inh 56
CC(C)(O)C#Cc1ccc(CN2CCCC(CO)(Cc3cccc(Cl)c3)C2)cc1 (stereo unspecified)	T cruzi inh 57.6
O=C(CCN1CCOCC1)NC1CCCN(Cc2ccccc2F)C1 (stereo unspecified)	none
O=C(Nc1cccnc1)c1cc2cc(Br)ccc2o1	none
C#CCOCCOCCOCCNc1nc(N2CCN(C(=O)CCCCCCCCCCNC(=O)[C@H](CO)n3cc(CCCSC)nn3)CC2)nc(N2CCN(C(=O)CCCCCCCCCCNC(=O)[C@H](CCCCN)n3cc(C[C@@H](C)CC)nn3)CC2)n1	T cruzi inh 55.4 (no result: MEKK3 PB1 HTS, MEKK2 WT-MEK5, FID counter, HCV NS3 hel inh, MEKK2mut PB1 HTS)
CCC(=O)NCCc1nc2cc(NC(=O)c3ccco3)ccc2n1C	none
O=C(NNC(=S)NCc1ccco1)c1cccs1	none
N#Cc1ccccc1Cn1cc(/C=N/Nc2ccc([N+](=O)[O-])cn2)c2ccccc21	T cruzi inh 64.4
COCCCNC(=O)c1cc(Sc2nnc(C)s2)nc2ccccc12	none
COc1ccc(NC(=O)CN2CCc3ccccc3C2)c([N+](=O)[O-])c1	none
CC(OC(=O)c1nn(C)c(=O)c2ccccc12)C(=O)Nc1ccc(S(N)(=O)=O)cc1 (stereo unspecified)	none (no result: MEKK3 PB1 HTS, MEKK2 WT-MEK5, FID counter, HCV NS3 hel inh, MEKK2mut PB1 HTS)
O=[N+]([O-])c1ccc(/C=N/Nc2nc(N3CCCCCC3)nc(N3CCCCCC3)n2)o1	T cruzi inh 76
CCN(CC)CCN(C(=O)CCS(=O)(=O)c1ccccc1)c1nc2cc(C)cc(C)c2s1	T cruzi inh 72
Cc1c(NC(=O)c2cnc(Cl)c(Cl)c2)c(=O)n(-c2ccccc2)n1C	MEKK3 PB1 HTS 50[inhibitor], MEKK2 WT-MEK5 46[inhibitor]
CCOC(=O)c1cnc2ccc(OC)cc2c1Nc1ccc(N2CCN(C)CC2)cc1	FID counter 43.9
Cc1nc2nc(SCC(=O)NCCCN3CCCCCC3)nn2c(C)c1Cc1ccccc1	MEKK2 WT-MEK5 190.0, MEKK2mut PB1 HTS 34.0
COc1cc(C2CC(=O)Nc3ccccc3S2)cc(OC)c1OC (stereo unspecified)	FID counter 89
CCN1/C(=C/C=C/c2sc3ccccc3[n+]2CC)Sc2ccccc21	none (no result: MEKK3 PB1 HTS, MEKK2 WT-MEK5, FID counter, HCV NS3 hel inh, MEKK2mut PB1 HTS)
CN1CCN(CC(=O)Nc2ccc(OC(F)(F)F)cc2)CC1	none
Cc1oc(-c2ccccc2)cc1C(=O)NC1CCN(Cc2ccccc2)CC1	none
Cc1cc(-n2c(C)cc(C(=O)CCl)c2C)no1	T cruzi inh 79
O=S(=O)(Cc1cc(Sc2ccc(Cl)cc2)nc(-c2ccccc2)n1)c1ccccc1	T cruzi inh 54.6
CCn1c(-c2ccc(N(C)C)cc2)nc2ccccc21	T cruzi inh 58
CN(C)CCCN(C(=O)c1ccc2c(c1)OCCO2)c1nc2ccc(Cl)cc2s1	FID counter 39.7
O=C(Cn1c(C(F)(F)F)nc2ccccc21)Nc1ccccc1C(=O)O	none
COc1cc(C2Nc3cc(C)c(C)cc3NC3=C2C(=O)CC(C)(C)C3)ccc1OC(C)=O (stereo unspecified)	none
C/C(=N/Nc1ncc(Br)cn1)c1ccc(Br)cc1	MEKK2 WT-MEK5 -2.0
Cc1ccc(C(=O)N(CCCN(C)C)c2nc3ccc(Cl)cc3s2)cc1C	T cruzi inh 69.5
Cc1coc2c1C(=O)C(=O)c1c-2ccc2c1CCCC2(C)C	none
Cc1ccccc1-c1ccc(CN2CCN(C)C(CCO)C2)cc1 (stereo unspecified)	T cruzi inh 58.5
COC(=O)Nc1ccc2c(c1)N(C(=O)CCCl)c1ccccc1S2	none
CCCN(CC(=O)Nc1ccccc1C)C(=O)COc1c(Cl)cccc1Cl	none (no result: MEKK3 PB1 HTS, MEKK2 WT-MEK5, FID counter, HCV NS3 hel inh, MEKK2mut PB1 HTS)
CCn1cc([N+](=O)[O-])c(C(=O)N2N=C(c3ccc4ccccc4c3)CC2c2cc(Br)ccc2O)n1 (stereo unspecified)	T cruzi inh 56
O=C(Oc1c(Cl)cc(Cl)c2cccnc12)c1cccs1	T cruzi inh 75.3
CCCN(CC(=O)Nc1ccccc1C)C(=O)CCl	T cruzi inh 78
COC1CCN(C(=O)C2CCC(=O)N(CCc3cccc(F)c3)C2)CC1 (stereo unspecified)	none
O=C(Nc1cccnc1Cl)c1cc([N+](=O)[O-])ccc1Cl	T cruzi inh 66
Cc1ccc(NC(=O)CSc2nc3ccccc3c(=O)n2CCCC(=O)N2CCCC2)cc1	none
O=C(C[n+]1cc(-c2ccc(F)cc2)n2c1CCC2)Nc1nc(-c2ccccc2)cs1	none
CCOc1cc(C(N)=O)cc(Br)c1OCc1ccccc1	none
CCc1ccc(S(=O)(=O)N/N=C\c2ccc3c(c2)OCO3)cc1	none
O=C(CSc1nc2ccccc2c(=O)n1CCCN1CCOCC1)NC12CC3CC(CC(C3)C1)C2	none
CC(=O)NC(=S)Nc1ccc(N2CCOCC2)c(S(=O)(=O)Nc2cc(Cl)ccc2Cl)c1	none
Cc1cc2c(cc1C)NC(c1c(C)n(C)n(-c3ccccc3)c1=O)C1=C(CC(C)(C)CC1=O)N2 (stereo unspecified)	T cruzi inh 55
CCN1CCN(Cc2c(O)ccc3c2O/C(=C\C=C\c2ccccc2)C3=O)CC1	HCV NS3 hel inh 36
COc1ccc(-c2noc(CNC(=O)CCCN3C(=O)[C@H]4CC=CC[C@H]4C3=O)n2)cc1	none
